The list is not random: actives were taken first. Their share in the collection is about 9.3%.
Ecoli WT expand = growth inhibitors of E. coli BW25113 wild type. OD600 absorbance. growth inhibition, % at 100 µM. 98,000 compounds, 0.15% hits. AID 710;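 active means growth inhibition above about 50% at one test dose, limit read from the data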;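 further: growth measured after 20 h incubation at 37 °C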
D1 mod = allosteric modulators of human D1 dopamine receptor; P21728; HEK293 D1, CRE-luciferase, dopamine EC30 potentiation; actives deviate in either direction; B-score at 10 µM; 58,000 compounds, 5.9% hits; AID 641;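 active means luminescence count or its row- and column-corrected plate score outside the 99.7% band of the plate's sample wells, on either side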
Target sequence (P21728 whole entry, looked up): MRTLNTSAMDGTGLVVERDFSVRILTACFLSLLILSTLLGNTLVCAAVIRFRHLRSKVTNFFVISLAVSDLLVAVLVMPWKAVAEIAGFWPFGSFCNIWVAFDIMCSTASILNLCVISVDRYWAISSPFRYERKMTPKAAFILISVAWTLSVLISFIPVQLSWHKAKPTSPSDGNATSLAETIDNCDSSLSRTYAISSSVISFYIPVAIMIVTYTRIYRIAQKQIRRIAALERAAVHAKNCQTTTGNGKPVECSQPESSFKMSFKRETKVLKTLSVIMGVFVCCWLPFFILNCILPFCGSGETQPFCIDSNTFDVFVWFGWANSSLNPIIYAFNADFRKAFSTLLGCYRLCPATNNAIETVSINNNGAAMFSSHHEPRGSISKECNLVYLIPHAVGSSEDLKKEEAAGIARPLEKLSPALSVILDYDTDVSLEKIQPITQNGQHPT
hDAT+cocaine = modulates human dopamine transporter uptake under cocaine. LLC-PK1 hDAT cells, [14C]-dopamine uptake with cocaine IC80; actives deviate in either direction. B-score at 10 µM. 110,000 compounds, 1.3% hits. AID 449768;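 active means Z score or B-score, a plate-position-corrected score, falls beyond the plate's 99.7% confidence bounds, in either direction; inactive means both scores lie inside the 99.7% bounds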;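 further: scored against the spread of the other compound wells on the same plate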
PostGolgi yeast = growth inhibition of a yeast mutant, post-Golgi transport screen | post-Golgi transport phenotypic cell assay | inhibition, % at 10 µM | 98,000 compounds, 0.9% hits;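 further: yeast cells grown in 1536-well plates; yeast grown about 18 h at 30C before absorbance read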
Ecoli tolC = E. coli tolC mutant growth inhibition; E. coli BW25113 tolC mutant growth, OD615; growth inhibition, % at 10 µM (by protocol); 65,000 compounds, 2.2% hits; AID 573;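 active means growth inhibition at or above a cutoff equal to the mean over every tested compound plus 3 SD, cut at about 60% in these data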;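 further: growth measured after 20 h incubation at 37 °C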
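Test system – E. coli BW25113 ΔtolC::kan, tolC deletion mutant strain · Detection – OD at 615 nm · Buffer or medium – LB with kanamycin 50 µg/mL · Times – 20 h compound exposure of bacteria at 37 °C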
PostGolgi ctrl = inhibits growth of the yeast control strain. AID 738. 98,000 compounds, 5% hits. inhibition, % at 10 µM. efflux-deficient yeast background strain, growth absorbance A615, 16 h
D1 mod confirm = D1 receptor (human) allosteric modulation, confirmed. AID 642. 2,200 compounds, 88% hits. luminescence at 10 µM. HEK293 D1 CRE-luciferase, dopamine EC30 potentiation; hits give high values. shares compounds with D1 mod;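 active means luminescence in either of two replicates above the same-plate mean plus 3 SD of the low-dose dopamine control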
D1 no dopamine = activates D1 CRE-luciferase signal without dopamine present | shares compounds with D1 mod | HEK293 D1 CRE-luciferase, luminescence, no dopamine; hits give high values | luminescence at 10 µM | 1,900 compounds, 0.8% hits; in the data active means luminescence above about 3900
Isoprot counter = isoproterenol response counter-screen activity for D1 modulators | 2,200 compounds, 63% hits | HEK293 D1 CRE-luciferase, isoproterenol EC30 counter-screen | calls only at 10 µM | shares compounds with D1 mod;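 active means luminescence in either replicate above plate mean of wells with a partly effective reference agonist dose plus 3 SD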;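 further: isoproterenol raises cAMP through native beta-adrenoceptor Gs so signal bypasses D1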
An asterisk follows results filed as active. Unless noted, no stated cut-off is given here; in the data, active means inhibition above about 30%; inactive means the rest.

`O=C(Cn1nc(C(F)F)cc1C1CC1)NCCC1=CCCCC1` gave Ecoli WT expand 3, D1 mod -0.56, hDAT+cocaine 0.094, PostGolgi yeast -1, Ecoli tolC 9 and PostGolgi ctrl 5.
For COc1ccc(C(=O)n2ccc(C)n2)cc1Br the results were Ecoli WT expand 3, D1 mod -1.8, PostGolgi yeast -7, Ecoli tolC -3 and PostGolgi ctrl 6.
For COc1ccc(N(CC(=O)Nc2cc(OC)ccc2OC)S(=O)(=O)c2c(C)nn(C)c2C)cc1 the results were Ecoli WT expand -2, D1 mod 8.7*, PostGolgi yeast -5, Ecoli tolC 11, PostGolgi ctrl 9, D1 mod confirm 14244*, D1 no dopamine 1416 and Isoprot counter active.
`CCCCNC(=O)CS(=O)Cc1nc(-c2ccc(C)cc2)oc1C` (stereo not drawn) gave Ecoli WT expand -4, D1 mod 2.1, hDAT+cocaine 0.71, PostGolgi yeast 3, Ecoli tolC -6 and PostGolgi ctrl -4.
Screening Cc1ccc(-c2nc3ccccc3c(C(=O)NCc3cccs3)c2C)cc1 returned Ecoli WT expand -19, hDAT+cocaine 1.4, PostGolgi yeast -3 and PostGolgi ctrl 19.
`Cc1ccc(-c2noc(CN3CCCCC3)n2)cc1` gave Ecoli WT expand 11, hDAT+cocaine 0.093, PostGolgi yeast -3 and PostGolgi ctrl 0.
Screening Cn1c(SCc2ccccc2F)nc2cccnc21 returned Ecoli WT expand 4, D1 mod 7.4*, hDAT+cocaine -0.26, PostGolgi yeast 11, Ecoli tolC 17, PostGolgi ctrl 13, D1 mod confirm 7412*, D1 no dopamine 1864 and Isoprot counter active.
For O=C1CSC(c2cn(-c3ccccc3)nc2-c2cc3ccccc3o2)N1Cc1ccccc1 (stereo not drawn) the results were Ecoli WT expand -12, PostGolgi yeast 4 and PostGolgi ctrl 11.
`CCCCN1C(=S)NC[C@@H]1Cc1ccccc1` gave hDAT+cocaine -1.
CC(NC(=O)c1ccco1)c1cccc2ccccc12 (stereo not drawn) was read as hDAT+cocaine -0.87.
Cc1csc(NC(=O)CSc2nnc(Cn3c(=O)sc4ccccc43)n2-c2ccccc2)n1 was read as Ecoli WT expand -4, D1 mod 3.2, hDAT+cocaine 0.76, PostGolgi yeast 10, Ecoli tolC 0 and PostGolgi ctrl -3.
Screening COc1ncnc2sc(-c3ccccc3)cc12 returned Ecoli WT expand -7, D1 mod 2.8*, hDAT+cocaine -0.28, PostGolgi yeast -2, Ecoli tolC 14, PostGolgi ctrl 0, D1 mod confirm 10684*, D1 no dopamine 1684 and Isoprot counter active.
Screening N#Cc1nc(-c2ccccc2Cl)oc1N1CCOCC1 returned Ecoli WT expand 6, D1 mod 4.8*, hDAT+cocaine 0.025, PostGolgi yeast 0, Ecoli tolC 6, PostGolgi ctrl 8, D1 mod confirm 7844*, D1 no dopamine 1764 and Isoprot counter inactive.
Screening Clc1ccc2nc(CN3CCCCC3)cn2c1 returned Ecoli WT expand 8, D1 mod -0.13, hDAT+cocaine 0.43, PostGolgi yeast 12, Ecoli tolC -13 and PostGolgi ctrl 0.
COCCn1nnnc1CN1CCC(O)(c2cccc(C(F)(F)F)c2)CC1 was read as Ecoli WT expand -8, D1 mod 0.037, hDAT+cocaine 0.081, PostGolgi yeast 8, Ecoli tolC -11 and PostGolgi ctrl 3.
Screening O=C1COc2ccc(C(=O)c3ccccc3)cc2CN1 returned Ecoli WT expand 2, D1 mod 4.7*, hDAT+cocaine 3.4*, PostGolgi yeast 14, Ecoli tolC 1, PostGolgi ctrl 5, D1 mod confirm 5740*, D1 no dopamine 1572 and Isoprot counter inactive.
Screening CCSc1nc(N2CCOCC2)c2ccccc2n1 returned Ecoli WT expand 12, D1 mod 10*, hDAT+cocaine -1, PostGolgi yeast 11, Ecoli tolC 14, PostGolgi ctrl 10, D1 mod confirm 15840* and Isoprot counter active.
COC(=O)C(C)Sc1nc2c(c(=O)[nH]c(=O)n2C)n1CCC(C)C (stereo not drawn) was read as Ecoli WT expand 2, D1 mod 9.9*, hDAT+cocaine 0.74, PostGolgi yeast 0, Ecoli tolC 4, PostGolgi ctrl 13, D1 mod confirm 21460*, D1 no dopamine 1708 and Isoprot counter active.
COc1ccc(N(C(=O)c2ccco2)S(=O)(=O)c2cccs2)cc1 was read as Ecoli WT expand 1, D1 mod 7.5*, hDAT+cocaine 0.0093, PostGolgi yeast 21, Ecoli tolC 12, PostGolgi ctrl 11, D1 mod confirm 14396*, D1 no dopamine 1668 and Isoprot counter active.
COc1ccc(-c2c([C@H]3[C@H]4C=CC[C@@H](C)[C@@H]4C(=O)N3Cc3ccccc3)ccc3ccccc23)cc1OC was read as hDAT+cocaine 0.039.
CCOC(=O)CSc1nnc(CSc2nc3sc4c(c3c(=O)[nH]2)CCC4)n1C was read as Ecoli WT expand -5, D1 mod 2.6*, hDAT+cocaine 1.4, PostGolgi yeast 6, Ecoli tolC 22, PostGolgi ctrl 10, D1 mod confirm 7200, D1 no dopamine 1740 and Isoprot counter inactive.
For CN1CCc2c(sc3c2c(=O)n(-c2ccccc2)c2nnc(SCc4ccccc4F)n32)C1 the results were D1 mod 0.17 and Ecoli tolC -5.
For CN(Cc1ccccc1)c1nc2c(c(=O)n(C)c(=O)n2C)n1CCSc1ncccn1 the results were Ecoli WT expand 10, hDAT+cocaine 0.012, PostGolgi yeast -7, Ecoli tolC 8 and PostGolgi ctrl 6.
For N#Cc1c(-c2ccccc2)nc(-c2ccccc2)nc1N1CCOCC1 the results were Ecoli WT expand -5, hDAT+cocaine 0.35, PostGolgi yeast -3 and PostGolgi ctrl 20.

Screening data from PubChem.
